Experiment [1] has as its system HeLa. Description: Cytotoxicity against HeLa cells by MTS assay at 50 uM measured as percentage survival. Type of experiment: functional, Homo sapiens. The method, boiled down:
(§1)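 HeLa cells were exposed to the compound at three concentrations (12.5, 25 and 50 µM). Viability was read by MTS assay and expressed as % survival.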

Experiment [2] relates to HeLa. The experiment is described as follows: Cytotoxicity against HeLa cells by MTS assay at 25 uM measured as percentage survival. Format: functional, Homo sapiens. The procedure, abridged:
as §1

For experiment [3], the target named is T1, Replicative DNA helicase (Pseudomonas aeruginosa (strain ATCC 15692 / PAO1 / 1C / PRS 101 / LMG12228), UniProt Q9HUN3).
T1 sequence (Q9HUN3 whole entry): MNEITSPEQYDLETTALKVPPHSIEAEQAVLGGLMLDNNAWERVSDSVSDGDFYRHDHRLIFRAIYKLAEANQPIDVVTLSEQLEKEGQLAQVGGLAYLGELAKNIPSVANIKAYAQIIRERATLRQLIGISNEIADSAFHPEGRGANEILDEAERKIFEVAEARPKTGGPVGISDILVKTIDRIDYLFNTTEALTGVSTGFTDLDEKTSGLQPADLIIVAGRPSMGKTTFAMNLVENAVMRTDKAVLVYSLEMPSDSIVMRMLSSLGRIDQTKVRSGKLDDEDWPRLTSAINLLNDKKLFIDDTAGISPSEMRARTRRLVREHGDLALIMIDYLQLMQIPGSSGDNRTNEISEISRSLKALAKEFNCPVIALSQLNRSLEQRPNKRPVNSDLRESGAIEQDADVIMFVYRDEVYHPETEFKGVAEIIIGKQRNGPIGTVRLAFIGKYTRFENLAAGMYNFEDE
Description: Inhibition of Pseudomonas aeruginosa DnaB helicase.

For experiment [4], the system named is Escherichia coli. Description: Antibacterial activity against tolC deficient Escherichia coli LBB925. Type of experiment: functional. The procedure, abridged: (§2)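 MIC by broth dilution following NCCLS standard M7-A4 for aerobically growing bacteria, reported in µg/mL. Strains were S. aureus RN4220, tolC-deficient hypersusceptible E. coli LBB925, and permeability-barrier-deficient P. aeruginosa Z61.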

The subject of experiment [5] is Staphylococcus aureus. The experiment is described as follows: Antibacterial activity against Staphylococcus aureus RN4220. Format: functional. The method, boiled down:
as §2

Experiment [6] has as its system Pseudomonas aeruginosa. Description: Antibacterial activity against permeability barrier deficient Pseudomonas aeruginosa Z61. Format: functional. The method, boiled down:
as §2

In experiment [7] the test system is HeLa. The experiment is described as follows: Cytotoxicity against HeLa cells by MTS assay at 12.5 uM measured as percentage survival. Type of experiment: functional, Homo sapiens. The procedure, abridged: as §1
Experiment [8] concerns Staphylococcus aureus. The experiment is described as follows: Antibacterial activity against Staphylococcus aureus infected in mouse at 0.2 mL. Type of experiment: functional, organism-based.

Values after ≈ are worked out from the molar mass of the structure shown. Active and inactive are the calls of the source. The rule behind the calls is not given here.

Consider 15 compounds from ChEMBL document CHEMBL1138995, “Triaminotriazine DNA helicase inhibitors with antibacterial activity” (Bioorg Med Chem Lett, 2006).

On to `Clc1cccc(Nc2nc(Nc3cccc(Cl)c3)nc(Nc3cccc(Cl)c3)n2)c1`, for which the Activity in experiment [1] was found to be 64%; in experiment [2], 83%; in experiment [7], 74%. In experiment [3], this compound had a half-inhibitory concentration (IC50) of 31 µM. Also, the MIC in experiment [4], in experiment [5] and in experiment [6] was above 128 µg/mL in each case.

Compound `COc1ccc(Nc2nc(NCCN3CCOCC3)nc(Nc3ccc(OC)cc3)n2)cc1` had a 50% inhibitory concentration (IC50) in experiment [3] above 100 µM.

On to `O=[N+]([O-])c1ccc(Nc2nc(NCCN3CCOCC3)nc(Nc3ccc(Cl)cc3)n2)cc1`, for which the results for the Activity in experiment [1], in experiment [2] and in experiment [7] were 10%, 19% and 78%, respectively. The IC50 in experiment [3] was determined as 5 µM. The MIC in experiment [4] is above 128 µg/mL; in experiment [5], 4 µg/mL (≈ 8.49 µM); in experiment [6], above 128 µg/mL. For the same compound, in experiment [8], the outcome was inactive.

As for `Fc1ccc(Nc2nc(Nc3ccc(F)c(F)c3)nc(N3CCN(Cc4ccccc4)CC3)n2)cc1F`, the Activity came to 97% in experiment [1], 99% in experiment [2] and 96% in experiment [7]. In experiment [3], this compound returned a 50% inhibitory concentration (IC50) of 6 µM. In addition, the MIC in experiment [4], in experiment [5] and in experiment [6] was above 128 µg/mL throughout.

`OCCN1CCN(c2nc(Nc3ccc(F)c(F)c3)nc(Nc3ccc(F)c(F)c3)n2)CC1`: the Activity in experiment [1] was determined as 47%; in experiment [2], 91%; in experiment [7] it was 80%. Further, 18 µM corresponded to half-maximal inhibition in experiment [3] (IC50). For the same compound, the MIC was 16 µg/mL (≈ 34.5 µM) in experiment [4], 16 µg/mL (≈ 34.5 µM) in experiment [5] and above 128 µg/mL in experiment [6].

As for `Clc1ccc(Nc2nc(NCCN3CCOCC3)nc(Nc3ccccc3)n2)cc1`, the Activity in experiment [1] was 14%; in experiment [2], 74%; in experiment [7], 98%. In addition, half-maximal inhibition in experiment [3] (IC50) was put at 65 µM. In addition, the MIC in experiment [4] was 16 µg/mL (≈ 37.6 µM); in experiment [5] it was 64 µg/mL (≈ 150 µM); in experiment [6] it was above 128 µg/mL.

Regarding `c1ccc(Nc2nc(NCCN3CCOCC3)nc(Nc3ccccc3)n2)cc1`, the IC50 in experiment [3] was above 100 µM.

`CC(=O)c1ccc(Nc2nc(Nc3ccc(Br)cc3)nc(Nc3ccc(Br)cc3)n2)cc1`: half-maximal inhibition in experiment [3] (IC50) was put at 6 µM. Also, the MIC in experiment [4], in experiment [5] and in experiment [6] was above 64 µg/mL each time.

Take `Clc1ccc(Nc2nc(NCCN3CCOCC3)nc(Nc3ccc(Cl)cc3)n2)cc1`: the Activity in experiment [1] was found to be 6%; in experiment [2] it was 90%; in experiment [7], 103%. This compound also yielded an IC50 in experiment [3] of 20 µM. Also, the minimal inhibitory concentration (MIC) in experiment [4] is above 128 µg/mL; in experiment [5], 4 µg/mL (≈ 8.69 µM); in experiment [6], above 128 µg/mL. The outcome in experiment [8] was inactive.

Regarding `CC(C)CN1CCN(c2nc(Nc3ccc(F)c(F)c3)nc(Nc3ccc(F)c(F)c3)n2)CC1`, the Activity is given as 86% in experiment [1], 99% in experiment [2] and 99% in experiment [7]. Besides, the IC50 in experiment [3] is 5 µM. The minimum inhibitory concentration (MIC) in experiment [4] is above 128 µg/mL; in experiment [5] it was 4 µg/mL (≈ 8.41 µM); in experiment [6], above 128 µg/mL.

Take `Fc1ccc(Nc2nc(Nc3ccc(F)c(F)c3)nc(N3CCN(CCOc4ccccc4)CC3)n2)cc1F`: the Activity in experiment [1] is recorded as 99%; in experiment [2], 100%; in experiment [7], 97%. This compound showed an IC50 in experiment [3] of 5 µM. Moreover, the MIC in experiment [4], in experiment [5] and in experiment [6] was above 128 µg/mL each time.

With `Fc1ccc(Nc2nc(NCCN3CCOCC3)nc(Nc3ccc(F)cc3)n2)cc1`, the half-inhibitory concentration (IC50) in experiment [3] is above 100 µM.

In the case of `CN1CCN(c2nc(Nc3ccc(F)cc3)nc(Nc3ccc(F)cc3)n2)CC1`, the Activity in experiment [1] stood at 11%; in experiment [2], 64%; in experiment [7], 100%. The compound also returned an IC50 in experiment [3] of 22 µM. In addition, the figures for the MIC in experiment [4], in experiment [5] and in experiment [6] were 16 µg/mL (≈ 40.3 µM), 32 µg/mL (≈ 80.5 µM) and above 128 µg/mL, respectively.

`Fc1ccc(Nc2nc(NCCN3CCOCC3)nc(Nc3ccc(F)c(F)c3)n2)cc1F`: the Activity in experiment [1] is 47%; in experiment [2], 91%; in experiment [7], 101%. Also, the IC50 in experiment [3] stood at 19 µM. Besides, the values for the MIC in experiment [4], in experiment [5] and in experiment [6] were 16 µg/mL (≈ 34.5 µM), 16 µg/mL (≈ 34.5 µM) and above 128 µg/mL, respectively.

For `OCCN1CCN(c2nc(Nc3ccc(F)cc3)nc(Nc3ccc(F)cc3)n2)CC1`, the figures for the Activity in experiment [1], in experiment [2] and in experiment [7] were 51%, 104% and 101%, respectively. Also, the IC50 in experiment [3] was 23 µM. For the same compound, the minimal inhibitory concentration (MIC) in experiment [4] was 32 µg/mL (≈ 74.9 µM); in experiment [5] it was 64 µg/mL (≈ 150 µM); in experiment [6], above 128 µg/mL.

In general, IC50 refers to the midpoint of a concentration-inhibition curve. Low values mean higher potency, high ones lower potency. One may read the MIC as the least concentration at which growth counts as inhibited. Low readings indicate greater potency, high ones weaker potency.
